According to ChEMBL document CHEMBL1949555, “Piperazine-2,3-dicarboxylic acid derivatives as dual antagonists of NMDA and GluK1-containing kainate receptors” (J Med Chem, 2012):

What was measured:
[1] = biological target: Glutamate NMDA receptor; Grin1/Grin2b (Rattus norvegicus, UniProt P35439+Q00960); test: Antagonist activity rat recombinant GluN1/GluN2B receptor expressed in Xenopus laevis oocytes assessed as inhibition of glutamate-induced response by two-electrode voltage-clamp electrophysiology assay; type: functional, cell-based, Oocyte; conditions: read-out: Ki(app)
How it was run: (§1)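 Two-electrode voltage clamp of oocytes expressing rat GluN1a with the given GluN2 subunit, held at −60 mV in buffer of 116 mM NaCl, 2 mM KCl, 0.3 mM BaCl2, 5 mM HEPES, pH 7.4. Response is the steady plateau to bath-applied 10 μM L-glutamate plus 10 μM glycine. IC50 converted to apparent Ki via Ki = IC50/(1 + [agonist]/EC50). Means ± s.e.m.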

[2] = biological target: Glutamate receptor ionotropic, kainate 2 (Homo sapiens, UniProt Q13002); test: Antagonist activity at human recombinant GluK2 receptor expressed in human HEK293 cells assessed as inhibition of glutamate-stimulated calcium influx by fluorescence assay; type: functional, cell-based
Sequence of Glutamate receptor ionotropic, kainate 2 (Q13002 whole entry): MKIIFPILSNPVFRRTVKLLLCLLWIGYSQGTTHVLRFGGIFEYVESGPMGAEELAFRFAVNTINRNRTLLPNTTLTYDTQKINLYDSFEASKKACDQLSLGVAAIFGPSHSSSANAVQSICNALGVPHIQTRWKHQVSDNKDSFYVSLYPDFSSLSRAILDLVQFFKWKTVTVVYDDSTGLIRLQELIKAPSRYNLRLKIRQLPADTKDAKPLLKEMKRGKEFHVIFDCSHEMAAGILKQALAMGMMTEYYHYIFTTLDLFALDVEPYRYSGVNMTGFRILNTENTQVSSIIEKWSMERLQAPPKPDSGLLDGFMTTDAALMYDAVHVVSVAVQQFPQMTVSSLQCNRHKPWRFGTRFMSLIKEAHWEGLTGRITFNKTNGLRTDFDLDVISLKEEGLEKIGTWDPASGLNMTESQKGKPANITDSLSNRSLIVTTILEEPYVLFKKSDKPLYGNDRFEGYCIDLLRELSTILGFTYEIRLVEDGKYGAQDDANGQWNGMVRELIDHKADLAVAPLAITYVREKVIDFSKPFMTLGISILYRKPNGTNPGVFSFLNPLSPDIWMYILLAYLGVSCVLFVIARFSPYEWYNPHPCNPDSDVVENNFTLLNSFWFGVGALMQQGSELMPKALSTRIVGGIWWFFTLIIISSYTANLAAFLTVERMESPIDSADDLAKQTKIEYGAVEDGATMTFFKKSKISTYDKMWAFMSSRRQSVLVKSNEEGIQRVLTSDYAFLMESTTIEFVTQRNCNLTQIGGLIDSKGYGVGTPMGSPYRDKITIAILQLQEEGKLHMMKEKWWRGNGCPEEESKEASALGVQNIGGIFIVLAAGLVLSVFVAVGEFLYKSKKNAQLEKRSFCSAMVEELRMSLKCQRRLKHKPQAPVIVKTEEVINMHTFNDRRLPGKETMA
How it was run: (§2)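 HEK293 lines stably expressing homomeric human GluK1(Q) or GluK2(Q), passaged no more than 20 times. Ca2+ influx is read as fluorescence, with concanavalin A present. Test compound is added in a first run, then L-glutamate plus antagonist in a second run (final glutamate 30 μM for GluK1, 10 μM for GluK2). IC50 values are converted to KB. Means ± s.e.m.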

[3] = biological target: Glutamate NMDA receptor; Grin1/Grin2a (Rattus norvegicus, UniProt P35439+Q00959); test: Antagonist activity at rat recombinant GluN1/GluN2A receptor expressed in Xenopus laevis oocytes assessed as inhibition of glutamate-induced response by two-electrode voltage-clamp electrophysiology assay; type: functional, cell-based, Oocyte; conditions: read-out: Ki(app)
[4] = biological target: Ionotropic glutamate receptor NMDA 1/2D (Rattus norvegicus, UniProt P35439+Q62645); test: Antagonist activity rat recombinant GluN1/GluN2D receptor expressed in Xenopus laevis oocytes assessed as inhibition of glutamate-induced response by two-electrode voltage-clamp electrophysiology assay; type: functional, cell-based, Oocyte; conditions: read-out: Ki(app)
[5] = biological target: Glutamate NMDA receptor; Grin1/Grin2c (Rattus norvegicus, UniProt P35439+Q00961); test: Antagonist activity rat recombinant GluN1/GluN2C receptor expressed in Xenopus laevis oocytes assessed as inhibition of glutamate-induced response by two-electrode voltage-clamp electrophysiology assay; type: functional, cell-based, Oocyte; conditions: read-out: Ki(app); how it was run: as §1
[6] = biological target: Glutamate receptor ionotropic, kainate 1 (Homo sapiens, UniProt P39086); test: Antagonist activity at human recombinant GluK1 receptor expressed in human HEK293 cells assessed as inhibition of glutamate-stimulated calcium influx by fluorescence assay; type: functional, cell-based; how it was run: as §2
Sequence of Glutamate receptor ionotropic, kainate 1 (P39086 whole entry): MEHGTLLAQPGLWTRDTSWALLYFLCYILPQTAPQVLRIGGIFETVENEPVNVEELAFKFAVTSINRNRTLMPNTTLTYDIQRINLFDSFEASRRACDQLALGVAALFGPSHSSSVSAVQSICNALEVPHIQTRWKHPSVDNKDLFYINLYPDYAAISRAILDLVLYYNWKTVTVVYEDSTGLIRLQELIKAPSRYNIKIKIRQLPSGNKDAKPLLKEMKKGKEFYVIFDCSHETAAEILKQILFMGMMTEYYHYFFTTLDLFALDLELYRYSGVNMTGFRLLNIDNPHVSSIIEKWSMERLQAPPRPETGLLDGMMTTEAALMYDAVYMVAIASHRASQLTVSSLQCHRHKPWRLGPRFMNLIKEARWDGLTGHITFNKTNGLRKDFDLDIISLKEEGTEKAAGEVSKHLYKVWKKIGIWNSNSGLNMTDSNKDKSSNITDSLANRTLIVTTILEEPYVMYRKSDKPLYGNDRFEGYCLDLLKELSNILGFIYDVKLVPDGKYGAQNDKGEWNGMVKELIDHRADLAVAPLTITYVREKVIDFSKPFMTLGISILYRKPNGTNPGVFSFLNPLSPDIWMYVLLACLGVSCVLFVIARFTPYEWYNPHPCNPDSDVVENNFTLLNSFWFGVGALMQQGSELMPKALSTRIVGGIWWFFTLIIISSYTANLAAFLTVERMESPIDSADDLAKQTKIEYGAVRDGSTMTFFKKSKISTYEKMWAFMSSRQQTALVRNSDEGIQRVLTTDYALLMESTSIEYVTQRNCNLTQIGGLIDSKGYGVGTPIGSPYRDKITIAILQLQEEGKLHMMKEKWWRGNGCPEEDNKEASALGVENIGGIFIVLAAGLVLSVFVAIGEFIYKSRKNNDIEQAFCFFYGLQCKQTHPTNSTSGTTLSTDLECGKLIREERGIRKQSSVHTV

[7] = biological target: Glutamate NMDA receptor; Grin1/Grin2b (Rattus norvegicus) (UniProt P35439+Q00960); test: Antagonist activity rat recombinant GluN1/GluN2B receptor expressed in Xenopus laevis oocytes assessed as inhibition of glutamate-induced response at 100 uM by two-electrode voltage-clamp electrophysiology assay; type: functional, cell-based; conditions: Oocyte
How it was run: (§3)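 Rat GluN1a co-expressed with GluN2A, 2B, 2C or 2D in Xenopus oocytes. Two-electrode voltage clamp at −60 mV in buffer of 116 mM NaCl, 2 mM KCl, 0.3 mM BaCl2, 5 mM HEPES, pH 7.4. Response is the steady plateau evoked by bath-applied 10 μM L-glutamate plus 10 μM glycine. Read-out is percent antagonism by 100 μM test compound.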

[8] = biological target: Ionotropic glutamate receptor NMDA 1/2D (Rattus norvegicus) (UniProt P35439+Q62645); test: Antagonist activity rat recombinant GluN1/GluN2D receptor expressed in Xenopus laevis oocytes assessed as inhibition of glutamate-induced response at 100 uM by two-electrode voltage-clamp electrophysiology assay; type: functional, cell-based; conditions: Oocyte; how it was run: as §3
[9] = biological target: Glutamate NMDA receptor; Grin1/Grin2c (Rattus norvegicus) (UniProt P35439+Q00961); test: Antagonist activity rat recombinant GluN1/GluN2C receptor expressed in Xenopus laevis oocytes assessed as inhibition of glutamate-induced response at 100 uM by two-electrode voltage-clamp electrophysiology assay; type: functional, cell-based; conditions: Oocyte; how it was run: as §3
[10] = biological target: Glutamate NMDA receptor; Grin1/Grin2a (Rattus norvegicus) (UniProt P35439+Q00959); test: Antagonist activity at rat recombinant GluN1/GluN2A receptor expressed in Xenopus laevis oocytes assessed as inhibition of glutamate-induced response at 100 uM by two-electrode voltage-clamp electrophysiology assay; type: functional, cell-based; conditions: Oocyte; how it was run: as §3
Rattus norvegicus [11] = species: Rattus norvegicus; test: Selectivity ratio of Ki(app) for rat recombinant GluN1/GluN2C receptor to Ki(app) for rat recombinant GluN1/GluN2D receptor
How it was run: (§4)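 Rat GluN1a is co-expressed with GluN2A, 2B, 2C or 2D in Xenopus oocytes and recorded by two-electrode voltage clamp at −60 mV. Buffer is 116 mM NaCl, 2 mM KCl, 0.3 mM BaCl2, 5 mM HEPES, pH 7.4. The plateau response to bath-applied 10 μM L-glutamate plus 10 μM glycine is measured. Apparent Ki is IC50/(1+[agonist]/EC50).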

Rattus norvegicus [12] = species: Rattus norvegicus; test: Selectivity ratio of Ki(app) for rat recombinant GluN1/GluN2B receptor to Ki(app) for rat recombinant GluN1/GluN2D receptor; how it was run: as §4
Rattus norvegicus [13] = species: Rattus norvegicus; test: Selectivity ratio of Ki(app) for rat recombinant GluN1/GluN2A receptor to Ki(app) for rat recombinant GluN1/GluN2D receptor
[14] = system: Kainate receptors (Rattus norvegicus); test: Displacement of [3H]-Kainate from native kainate receptors in rat brain homogenate; conditions: concentration not given here
[15] = Selectivity ratio of Kb for human recombinant GluK1 receptor to Ki(app) for rat recombinant GluN1/GluN2D receptor

| SMILES | Ki [1] | Kb [2] | Ki [3] | Ki [4] | Ki [5] | Kb [6] | other results |
| --- | --- | --- | --- | --- | --- | --- | --- |
| O=C(O)[C@H]1NCCN(C(=O)c2ccc(C#Cc3ccccc3)cc2)[C@H]1C(=O)O (relative stereo) | 24.1 µM | > 100 µM | 138 µM | 10.5 µM | 21.4 µM | – | – |
| O=C(O)[C@H]1NCCN(S(=O)(=O)c2ccc(-c3ccccc3)cc2)[C@H]1C(=O)O | – | – | – | 10.9 µM | – | > 100 µM | – |
| O=C(O)C1NCCN(C(=O)c2ccc3c(ccc4ccccc43)c2)C1C(=O)O (racemic) [listing 1 of 2 here] | – | > 100 µM | – | – | – | 7.5 µM | – |
| O=C(O)c1ccc2cc(C(=O)N3CCN[C@H](C(=O)O)[C@@H]3C(=O)O)ccc2c1 (relative stereo) | > 100 µM | – | > 100 µM | > 100 µM | > 100 µM | 59.7 µM | inhibition [7]: < 5%; inhibition [8]: < 5%; inhibition [9]: < 5%; inhibition [10]: < 5% |
| O=C(O)[C@H]1NCCN(C(=O)c2ccc(/N=N/c3ccccc3)cc2)[C@H]1C(=O)O (relative stereo) | 12.9 µM | > 100 µM | 99.3 µM | 10.8 µM | 28 µM | – | – |
| O=C(O)[C@H]1NCCN(C(=O)c2ccc3ccc4ccccc4c3c2)[C@H]1C(=O)O | 17.2 µM | > 100 µM | 22 µM | 2.4 µM | 5.2 µM | 14.2 µM | Ratio Ki(app) (Rattus norvegicus [11]): 2; Ratio Ki(app) (Rattus norvegicus [12]): 7; Ratio Ki(app) (Rattus norvegicus [13]): 10; inhibition [14]: 10% |
| O=C(O)[C@H]1NCCN(C(=O)c2ccc3cc4ccccc4cc3c2)[C@H]1C(=O)O (relative stereo) | 5.2 µM | > 100 µM | 10.5 µM | 2.5 µM | 3.4 µM | 14.4 µM | – |
| O=C(O)[C@@H]1[C@H](C(=O)O)NCCN1C(=O)c1ccc2c(ccc3ccccc32)c1 | 0.22 µM | > 100 µM | 0.21 µM | 0.09 µM | 0.07 µM | 3 µM | Ratio [15]: 30 |
| O=C(O)[C@H]1NCCN(C(=O)c2ccc(CCc3ccccc3)cc2)[C@H]1C(=O)O (relative stereo) | > 100 µM | – | > 100 µM | > 100 µM | > 100 µM | 16.7 µM | inhibition [7]: > 5%; inhibition [8]: 10.2%; inhibition [9]: 29.1%; inhibition [10]: 11.5% |
| O=C(O)C1NCCN(C(=O)c2ccc3c(ccc4ccccc43)c2)C1C(=O)O (racemic) [listing 2 of 2 here] | 0.31 µM | – | 0.55 µM | 0.13 µM | 0.1 µM | – | – |
| O=C(O)C1NCCN(C(=O)c2ccc3c(ccc4ccccc43)c2)C1C(=O)O (single isomer, unassigned; (+)) | – | – | – | – | – | 82 µM | – |
| O=C(O)[C@H]1NCCN(C(=O)c2ccc3cc(Cl)c4ccccc4c3c2)[C@H]1C(=O)O (relative stereo) | 15.2 µM | – | 7.2 µM | 1.7 µM | 3.2 µM | 21.8 µM | – |
| O=C(O)[C@H]1NCCN(C(=O)CCc2ccc3ccccc3c2)[C@H]1C(=O)O (relative stereo) | 2.3 µM | – | 5.1 µM | 2.7 µM | 4.1 µM | 67.8 µM | – |
| O=C(O)[C@H]1NCCN(C(=O)c2ccc3c(c2)CCc2cc(Br)ccc2-3)[C@H]1C(=O)O | – | – | – | 1 µM | – | 11.5 µM | – |
| O=C(O)[C@H]1NCCN(C(=O)c2ccc3cc(Br)c4ccccc4c3c2)[C@H]1C(=O)O (relative stereo) | 8 µM | > 100 µM | 11.5 µM | 1.2 µM | 2.8 µM | 12.8 µM | Ratio Ki(app) (Rattus norvegicus [11]): 2; Ratio Ki(app) (Rattus norvegicus [12]): 7; Ratio [15]: 9; Ratio Ki(app) (Rattus norvegicus [13]): 10; inhibition [14]: 10% |
| O=C(O)[C@H]1NCCN(C(=O)c2ccc3c(c2)CCc2ccccc2-3)[C@H]1C(=O)O | – | > 100 µM | – | 0.57 µM | – | 14.1 µM | – |
| O=C(O)[C@H]1NCCN(C(=O)c2ccc3ccccc3c2)[C@H]1C(=O)O | – | – | – | – | – | 45.6 µM | – |
| O=C(O)[C@H]1NCCN(C(=O)c2ccc3cc(F)ccc3c2)[C@H]1C(=O)O (relative stereo) | 12.3 µM | – | 7.4 µM | 5.1 µM | 3.6 µM | 52.9 µM | – |
| O=C(O)[C@H]1NCCN(C(=O)c2ccc(-c3ccccc3)cc2)[C@H]1C(=O)O | – | > 100 µM | – | 4.3 µM | – | 9.8 µM | – |
| O=C(O)[C@H]1NCCN(C(=O)c2ccc3cc(I)ccc3c2)[C@H]1C(=O)O (relative stereo) | 1.3 µM | > 100 µM | 3 µM | 1.6 µM | 1.8 µM | 7.5 µM | – |
| O=C(O)[C@@H]1NCCN(C(=O)c2ccc3c(ccc4ccccc43)c2)[C@H]1C(=O)O (racemic) | – | – | – | 6 µM | – | 59.2 µM | – |
| O=C(O)[C@H]1NCCN(Cc2ccc3c(ccc4ccccc43)c2)[C@H]1C(=O)O | – | – | – | 3.2 µM | – | 39 µM | – |
| O=C(O)[C@H]1NCCN(C(=O)c2ccc3cc(Br)ccc3c2)[C@H]1C(=O)O (relative stereo) | 2.7 µM | – | 4.1 µM | 2.2 µM | 2.1 µM | 16.2 µM | – |
| O=C(O)[C@H]1NCCN(C(=O)c2ccc3c(ccc4cc(Br)ccc43)c2)[C@H]1C(=O)O | – | > 100 µM | – | 0.15 µM | – | 8 µM | – |
